Drawing on PubChem BioAssay AID2522 (Broad Institute, 2010), this text covers inhibition for one compound.

The term inhibition denotes the drop in the measured response relative to a control, in per cent.

The test concerns human washed platelets, A23187-induced P-selectin, flow cytometry. Kind of test: calcium ionophore platelet activation inhibition – cell-based, fluorescence, flow cytometry, platelets, selectivity assay (AID 2522). As to conditions: at 30 µM, stronger effect = higher value. The gist of the method:
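Material: platelets / Reagent: Ca2+ ionophore A23187 at 10 µM, 15 min stimulation / Doses: single compound dose of 30 µM / Timing: 20 min compound pre-incubation, 15 min A23187, 20 min staining / Measured by: flow cytometry with PE-labeled anti-P-selectin antibody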
Background: In flow cytometry, cells or beads pass a laser one at a time.

Molecules are shown by their SMILES. Records with an inconclusive call do not appear. Active and inactive are the calls of the source.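 Rule for the calls: active = mean inhibition at 30 µM above 50% in every run; inconclusive = inhibition above 50% in some runs but not in others; inactive = inhibition at most 50% in every run.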

`C/C(=N/NC(=O)C1CCCC1)c1ccc(NC(=O)C(F)(F)F)cc1`: the inhibition was 6% (inactive). Where the note is “measured here: inhibition, second run”, the inhibition is 1%.
